The source of these data is ChEMBL document CHEMBL1250442, “Inhibiting gene expression at transcription start sites in chromosomal DNA with antigene RNAs” (Nat Chem Biol, 2005).

As a reminder, the inhibition is the drop in the measured response relative to a control, in per cent.

The test system of experiment [1] is T47D. Nature of the experiment: Inhibition of cyclooxygenase-2 expression in human T47D cells at 25 nM by syber green assay. The class given is functional, cell-based.
In experiment [2] the test system is T47D. Nature of the experiment: Inhibition of PR-B mRNA gene expression in human T47D cells at 100 nM by syber green assay. The class given is functional. Put shortly: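 T47D cells in RPMI-1640 with 10% FBS, NEAA, insulin, 37 °C, 5% CO2. Plated two days before transfection without antibiotics. Oligofectamine-mediated duplex RNA transfection at 100 nM final, medium changed at 24 h, harvest five days post-transfection. Total RNA extracted with TRIzol. hPR mRNA quantified by SYBR Green qPCR: 50 °C 2 min, 95 °C 10 min, then 40 cycles of 95 °C 15 s / 60 °C 1 min.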

The test system of experiment [3] is T47D. Nature of the experiment: Inhibition of PR-A gene expression in human T47D cells at 25 nM by syber green assay in presence of 10 nM estradiol. The class given is functional, cell-based.
Experiment [4] relates to T47D. Nature of the experiment: Inhibition of PR-A mRNA gene expression in human T47D cells at 100 nM by syber green assay. The class given is functional. Put shortly: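 T47D cells plated at 80,000/well without antibiotics two days before Oligofectamine transfection with agRNA duplex (25 or 100 nM final); medium changed at 24 h, harvest day 5 unless stated otherwise. TRIzol total RNA; PR mRNA by real-time PCR with SYBR Green: 50 °C 2 min, 95 °C 10 min, 40 cycles 95 °C 15 s/60 °C 1 min.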

The test system of experiment [5] is T47D. Nature of the experiment: Inhibition of androgen receptor expression in human T47D cells after 12 days at 100 nM by syber green assay. The class given is functional, cell-based. The gist of the method:
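AR expression in T47D cells, grown in RPMI-1640 with 10% FBS, NEAA and insulin. Plated antibiotic-free two days before Oligofectamine transfection with 100 nM duplex RNA; medium replaced after 24 h. TRIzol total RNA. SYBR Green real-time PCR: 50 °C 2 min, 95 °C 10 min, 40 cycles of 95 °C 15 s and 60 °C 1 min.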

The subject of experiment [6] is T47D. Nature of the experiment: Inhibition of PR-B gene expression in human T47D cells at 25 nM by syber green assay in presence of 10 nM estradiol. The class given is functional, cell-based.
Experiment [7] deals with T47D. Nature of the experiment: Inhibition of major vault protein expression in human T47D cells at 100 nM by syber green assay. The class given is functional, cell-based.

The source made the active and inactive calls. The rule behind the calls is not given here.

In the case of `Cc1cn(CC(=O)N(CCNC(=O)CN(CCNC(=O)CN(CCNC(=O)CN(CCNC(=O)CN(CCNC(=O)CN(CCNC(=O)CN(CCNC(=O)CN(CCNC(=O)CN(CCNC(=O)CN(CCNC(=O)CN(CCNC(=O)CN(CCNC(=O)CN(CCNC(=O)CN(CCNC(=O)CN(CCNC(=O)CN(CCNC(=O)CN(CCNC(=O)CN(CCNC(=O)CN(CCNC(=O)CN(CCNC(=O)CN)C(=O)Cn2ccc(=O)[nH]c2=O)C(=O)Cn2ccc(N)nc2=O)C(=O)Cn2cnc3c(=O)[nH]c(N)nc32)C(=O)Cn2cnc3c(=O)[nH]c(N)nc32)C(=O)Cn2ccc(=O)[nH]c2=O)C(=O)Cn2ccc(=O)[nH]c2=O)C(=O)Cn2cnc3c(N)ncnc32)C(=O)Cn2cnc3c(=O)[nH]c(N)nc32)C(=O)Cn2ccc(N)nc2=O)C(=O)Cn2cnc3c(=O)[nH]c(N)nc32)C(=O)Cn2cnc3c(N)ncnc32)C(=O)Cn2ccc(N)nc2=O)C(=O)Cn2ccc(N)nc2=O)C(=O)Cn2cnc3c(N)ncnc32)C(=O)Cn2cnc3c(N)ncnc32)C(=O)Cn2ccc(=O)[nH]c2=O)C(=O)Cn2ccc(=O)[nH]c2=O)C(=O)Cn2cnc3c(N)ncnc32)C(=O)Cn2ccc(=O)[nH]c2=O)CC(=O)NCCN(CC(=O)NCC(=O)O)C(=O)Cn2cc(C)c(=O)[nH]c2=O)c(=O)[nH]c1=O`, the inhibition entry with T47D [1] and in the experiment with T47D [3] was “Active” in each case. In addition, the inhibition at 0.1 µM with T47D [2] and in the experiment with T47D [4] was 71% in each case.
As for `Cc1cn(CC(=O)N(CCNC(=O)CN(CCNC(=O)CN(CCNC(=O)CN(CCNC(=O)CN(CCNC(=O)CN(CCNC(=O)CN(CCNC(=O)CN(CCNC(=O)CN(CCNC(=O)CN(CCNC(=O)CN(CCNC(=O)CN(CCNC(=O)CN(CCNC(=O)CN(CCNC(=O)CN(CCNC(=O)CN(CCNC(=O)CN(CCNC(=O)CN(CCNC(=O)CN(CCNC(=O)CN(CCNC(=O)CN)C(=O)Cn2ccc(=O)[nH]c2=O)C(=O)Cn2ccc(=O)[nH]c2=O)C(=O)Cn2cnc3c(N)ncnc32)C(=O)Cn2cnc3c(=O)[nH]c(N)nc32)C(=O)Cn2ccc(N)nc2=O)C(=O)Cn2cnc3c(=O)[nH]c(N)nc32)C(=O)Cn2cnc3c(N)ncnc32)C(=O)Cn2ccc(N)nc2=O)C(=O)Cn2ccc(N)nc2=O)C(=O)Cn2cnc3c(N)ncnc32)C(=O)Cn2cnc3c(N)ncnc32)C(=O)Cn2ccc(=O)[nH]c2=O)C(=O)Cn2ccc(=O)[nH]c2=O)C(=O)Cn2cnc3c(=O)[nH]c(N)nc32)C(=O)Cn2ccc(=O)[nH]c2=O)C(=O)Cn2ccc(N)nc2=O)C(=O)Cn2cnc3c(N)ncnc32)C(=O)Cn2ccc(=O)[nH]c2=O)C(=O)Cn2cnc3c(N)ncnc32)CC(=O)NCCN(CC(=O)NCC(=O)O)C(=O)Cn2cc(C)c(=O)[nH]c2=O)c(=O)[nH]c1=O`, the inhibition entry in the experiment with T47D [1] and in the experiment with T47D [3] was “Active” each time. The inhibition at 0.1 µM with T47D [2] and in the experiment on T47D [4] was 81% throughout.
Turning to `Cc1cn(CC(=O)N(CCNC(=O)CN(CCNC(=O)CN(CCNC(=O)CN(CCNC(=O)CN(CCNC(=O)CN(CCNC(=O)CN(CCNC(=O)CN(CCNC(=O)CN(CCNC(=O)CN(CCNC(=O)CN(CCNC(=O)CN(CCNC(=O)CN(CCNC(=O)CN(CCNC(=O)CN(CCNC(=O)CN(CCNC(=O)CN(CCNC(=O)CN(CCNC(=O)CN(CCNC(=O)CN(CCNC(=O)CN)C(=O)Cn2cnc3c(=O)[nH]c(N)nc32)C(=O)Cn2cnc3c(=O)[nH]c(N)nc32)C(=O)Cn2cnc3c(=O)[nH]c(N)nc32)C(=O)Cn2cnc3c(=O)[nH]c(N)nc32)C(=O)Cn2ccc(N)nc2=O)C(=O)Cn2cnc3c(=O)[nH]c(N)nc32)C(=O)Cn2ccc(N)nc2=O)C(=O)Cn2ccc(=O)[nH]c2=O)C(=O)Cn2cnc3c(=O)[nH]c(N)nc32)C(=O)Cn2cnc3c(=O)[nH]c(N)nc32)C(=O)Cn2cnc3c(=O)[nH]c(N)nc32)C(=O)Cn2cnc3c(N)ncnc32)C(=O)Cn2cnc3c(=O)[nH]c(N)nc32)C(=O)Cn2cnc3c(=O)[nH]c(N)nc32)C(=O)Cn2ccc(=O)[nH]c2=O)C(=O)Cn2cnc3c(=O)[nH]c(N)nc32)C(=O)Cn2cnc3c(=O)[nH]c(N)nc32)C(=O)Cn2cnc3c(N)ncnc32)C(=O)Cn2cnc3c(=O)[nH]c(N)nc32)CC(=O)NCCN(CC(=O)NCC(=O)O)C(=O)Cn2cc(C)c(=O)[nH]c2=O)c(=O)[nH]c1=O`, the inhibition at 0.1 µM in the experiment with T47D [2] and in the experiment on T47D [4] was 39% throughout. Further, the inhibition result with T47D [3], in the experiment on T47D [5] and in the experiment with T47D [6] was “Active” each time.
Take `Cc1cn(CC(=O)N(CCNC(=O)CN(CCNC(=O)CN(CCNC(=O)CN(CCNC(=O)CN(CCNC(=O)CN(CCNC(=O)CN(CCNC(=O)CN(CCNC(=O)CN(CCNC(=O)CN(CCNC(=O)CN(CCNC(=O)CN(CCNC(=O)CN(CCNC(=O)CN(CCNC(=O)CN(CCNC(=O)CN(CCNC(=O)CN(CCNC(=O)CN(CCNC(=O)CN(CCNC(=O)CN(CCNC(=O)CN)C(=O)Cn2cnc3c(N)ncnc32)C(=O)Cn2cnc3c(=O)[nH]c(N)nc32)C(=O)Cn2cnc3c(=O)[nH]c(N)nc32)C(=O)Cn2ccc(N)nc2=O)C(=O)Cn2cnc3c(N)ncnc32)C(=O)Cn2cnc3c(=O)[nH]c(N)nc32)C(=O)Cn2cnc3c(=O)[nH]c(N)nc32)C(=O)Cn2cnc3c(=O)[nH]c(N)nc32)C(=O)Cn2ccc(=O)[nH]c2=O)C(=O)Cn2cnc3c(=O)[nH]c(N)nc32)C(=O)Cn2cnc3c(N)ncnc32)C(=O)Cn2cnc3c(=O)[nH]c(N)nc32)C(=O)Cn2cnc3c(N)ncnc32)C(=O)Cn2cnc3c(=O)[nH]c(N)nc32)C(=O)Cn2ccc(=O)[nH]c2=O)C(=O)Cn2ccc(=O)[nH]c2=O)C(=O)Cn2ccc(N)nc2=O)C(=O)Cn2ccc(N)nc2=O)C(=O)Cn2ccc(N)nc2=O)CC(=O)NCCN(CC(=O)NCC(=O)O)C(=O)Cn2cc(C)c(=O)[nH]c2=O)c(=O)[nH]c1=O`: the inhibition at 0.1 µM with T47D [2] and with T47D [4] was 81% in each case. Moreover, the inhibition entry in the experiment on T47D [7], in the experiment on T47D [3] and in the experiment with T47D [6] was “Active” each time.
`Cc1cn(CC(=O)N(CCNC(=O)CN(CCNC(=O)CN(CCNC(=O)CN(CCNC(=O)CN(CCNC(=O)CN(CCNC(=O)CN(CCNC(=O)CN(CCNC(=O)CN(CCNC(=O)CN(CCNC(=O)CN(CCNC(=O)CN(CCNC(=O)CN(CCNC(=O)CN(CCNC(=O)CN(CCNC(=O)CN(CCNC(=O)CN(CCNC(=O)CN(CCNC(=O)CN(CCNC(=O)CN(CCNC(=O)CN)C(=O)Cn2ccc(N)nc2=O)C(=O)Cn2cnc3c(N)ncnc32)C(=O)Cn2ccc(N)nc2=O)C(=O)Cn2ccc(N)nc2=O)C(=O)Cn2ccc(=O)[nH]c2=O)C(=O)Cn2ccc(N)nc2=O)C(=O)Cn2ccc(N)nc2=O)C(=O)Cn2ccc(N)nc2=O)C(=O)Cn2cnc3c(N)ncnc32)C(=O)Cn2cnc3c(=O)[nH]c(N)nc32)C(=O)Cn2ccc(N)nc2=O)C(=O)Cn2cnc3c(=O)[nH]c(N)nc32)C(=O)Cn2ccc(N)nc2=O)C(=O)Cn2ccc(N)nc2=O)C(=O)Cn2ccc(N)nc2=O)C(=O)Cn2ccc(N)nc2=O)C(=O)Cn2ccc(N)nc2=O)C(=O)Cn2ccc(=O)[nH]c2=O)C(=O)Cn2ccc(N)nc2=O)CC(=O)NCCN(CC(=O)NCC(=O)O)C(=O)Cn2cc(C)c(=O)[nH]c2=O)c(=O)[nH]c1=O`: the inhibition at 0.1 µM in the experiment with T47D [2] and in the experiment with T47D [4] was 100% in each case. Besides, the inhibition entry in the experiment with T47D [3], with T47D [5] and in the experiment with T47D [6] was “Active” in each case.
`Cc1cn(CC(=O)N(CCNC(=O)CN(CCNC(=O)CN(CCNC(=O)CN(CCNC(=O)CN(CCNC(=O)CN(CCNC(=O)CN(CCNC(=O)CN(CCNC(=O)CN(CCNC(=O)CN(CCNC(=O)CN(CCNC(=O)CN(CCNC(=O)CN(CCNC(=O)CN(CCNC(=O)CN(CCNC(=O)CN(CCNC(=O)CN(CCNC(=O)CN(CCNC(=O)CN(CCNC(=O)CN(CCNC(=O)CN)C(=O)Cn2ccc(=O)[nH]c2=O)C(=O)Cn2ccc(N)nc2=O)C(=O)Cn2ccc(=O)[nH]c2=O)C(=O)Cn2ccc(N)nc2=O)C(=O)Cn2ccc(N)nc2=O)C(=O)Cn2cnc3c(N)ncnc32)C(=O)Cn2ccc(N)nc2=O)C(=O)Cn2ccc(N)nc2=O)C(=O)Cn2ccc(=O)[nH]c2=O)C(=O)Cn2ccc(N)nc2=O)C(=O)Cn2ccc(N)nc2=O)C(=O)Cn2ccc(N)nc2=O)C(=O)Cn2cnc3c(N)ncnc32)C(=O)Cn2cnc3c(=O)[nH]c(N)nc32)C(=O)Cn2ccc(N)nc2=O)C(=O)Cn2cnc3c(=O)[nH]c(N)nc32)C(=O)Cn2ccc(N)nc2=O)C(=O)Cn2ccc(N)nc2=O)C(=O)Cn2ccc(N)nc2=O)CC(=O)NCCN(CC(=O)NCC(=O)O)C(=O)Cn2cc(C)c(=O)[nH]c2=O)c(=O)[nH]c1=O`: the inhibition at 0.1 µM in the experiment on T47D [2] and with T47D [4] was under 20% in each case. Further, the inhibition entry with T47D [3], with T47D [5] and in the experiment on T47D [6] was “Active” in each case.
